Data published in BindingDB's records for doi:10.1016/j.ejmech.2020.112062 (Mansoura University, 2020).

Target: Transcription factor p65 (Human, UniProt Q04206)
Experiment: Inhibition of NFkappaB p65 in human RPMI-8226 cells incubated for 2 hrs by ELISA
Outline: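 Target levels measured by ELISA kits in RPMI-8226 cells. Cells were seeded and grown 24 h at 37 °C, then exposed 72 h to a semi-log series of concentrations. Sample was incubated 2 h at 37 °C, followed by detection reagents A and B (1 h each), TMB substrate and stop solution, with OD read at 450 nm. IC50 was taken from sigmoidal dose-response nonlinear regression of % activity.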

Sequence of Transcription factor p65 (Q04206 whole entry): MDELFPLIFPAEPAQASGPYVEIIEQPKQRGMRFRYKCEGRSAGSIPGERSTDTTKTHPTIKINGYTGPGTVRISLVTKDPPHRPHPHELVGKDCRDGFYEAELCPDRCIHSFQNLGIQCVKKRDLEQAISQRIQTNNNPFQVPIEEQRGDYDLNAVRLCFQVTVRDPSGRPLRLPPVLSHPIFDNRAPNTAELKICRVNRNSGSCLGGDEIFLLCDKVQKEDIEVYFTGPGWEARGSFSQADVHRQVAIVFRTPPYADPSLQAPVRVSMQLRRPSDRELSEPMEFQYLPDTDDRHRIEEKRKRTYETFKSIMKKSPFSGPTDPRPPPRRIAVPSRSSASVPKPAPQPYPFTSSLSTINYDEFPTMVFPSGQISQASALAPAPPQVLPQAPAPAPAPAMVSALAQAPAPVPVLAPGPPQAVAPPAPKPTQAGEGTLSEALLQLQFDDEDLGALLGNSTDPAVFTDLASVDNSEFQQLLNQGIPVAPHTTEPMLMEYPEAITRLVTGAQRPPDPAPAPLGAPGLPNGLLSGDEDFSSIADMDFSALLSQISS

Row | SMILES | IC50
1 | COc1ccc(/C=C/C(=O)c2nnn(-c3ccc(Cl)cc3)c2C)cc1OC | 0.134 µM
2 | COc1cc2ncnc(Nc3ccc(F)c(Cl)c3)c2cc1OCCCN1CCOCC1 [ZD1839] | 0.055 µM
